Compounds with a hit are over-represented: about 2.7% of the library has one in this group of screens.
M18AAP inhibitor: blocks P. falciparum M18 aspartyl aminopeptidase | recombinant PfM18AAP, H-Glu-NHMec fluorogenic cleavage | inhibition, % at 7.35 µM | 290,000 compounds, 1.2% hits;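 active means inhibition above the campaign mean inhibition over all tested compounds plus 3 SD, cut at about 28% in these data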;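 further: 0% = plate median of test compound wells and 100% = 2 mM ZnCl2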
IMP-1 inh-1: blocks Pseudomonas aeruginosa IMP-1 metallo-beta-lactamase | purified IMP-1, nitrocefin hydrolysis, epi-absorbance fluorescence | inhibition, % at 5.6 µM | 290,000 compounds, 0.45% hits | AID 1556;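 active means inhibition above the mean plus 3 SD of all compounds in the same screening run, cut at about 4.5% in these data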;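 further: 0% = IMP-1 with DMSO and 100% = DMSO wells lacking enzyme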
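Material – recombinant IMP-1 enzyme, purified · Amount – IMP-1 0.2 nM before substrate addition · Medium – HEPES buffer pH 7.1 with ZnSO4 and Brij 35 · Timing – 25 °C, 15 min preincubation, 25 min reaction · Measured by – plate fluorescence quenching by hydrolysis product, ex 480/em 530 nm · Read-out – percent enzyme inhibition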
CTSL1 counter: counter-screen for PFM18AAP inhibitors: inhibitors of F. hepatica cathepsin L1 | recombinant F. hepatica cathepsin L1, Z-Leu-Arg-MCA fluorescence | inhibition, % at 5.96 µM | 300,000 compounds, 0.49% hits | AID 1906;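 active means inhibition above the mean of all tested compounds plus 3 SD, set per screening campaign, cut at about 17% in these data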;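 further: 0% = plate median of test compound wells and 100% = 1 µM Z-Phe-Ala-diazomethylketone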
VIM-2 inh: inhibitors of Pseudomonas aeruginosa VIM-2 metallo-beta-lactamase. purified VIM-2, nitrocefin hydrolysis, epi-absorbance fluorescence. inhibition, % at 5.6 µM. 290,000 compounds, 0.89% hits;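 active means inhibition above the mean of all tested compounds plus 3 SD, cutoff set per screening run, cut at about 7.5% in these data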;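 further: red hydrolysis product quenches plate fluorescence so inhibitors raise well fluorescence; 0% = enzyme with DMSO and 100% = DMSO without enzyme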
IMP-1 inh-2: blocks IMP-1 metallo-beta-lactamase in VIM-2 selectivity screen. purified IMP-1, nitrocefin hydrolysis, epi-absorbance fluorescence. AID 1856. 1,300 tested, under 10 active. inhibition, % at 5.6 µM. shares compounds with VIM-2 inh; call rule not given here;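 further: 0% = enzyme with vehicle and 100% = vehicle without enzyme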
VIM-2 FRET ctr: counter-screen for VIM-2 inhibitors: epi-absorbance artifacts via FRET | shares compounds with VIM-2 inh | purified VIM-2, CCF2 FRET substrate hydrolysis | inhibition, % at 5.6 µM | 1,300 compounds, 23% hits;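 active means inhibition above the mean of all tested compounds plus 3 SD, cut at about 19% in these data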;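 further: 0% = VIM-2 plus DMSO and 100% = no enzyme wells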
TEM-1 counter: selectivity counter-screen for VIM-2 inhibitors: E. coli TEM-1 inhibitors; shares compounds with VIM-2 inh; Purified TEM-1, nitrocefin hydrolysis, epi-absorbance fluorescence; inhibition, % at 5.6 µM; 1,300 compounds, 3% hits; AID 1866;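 active means inhibition above that campaign's mean inhibition plus 3 SD, cut at about 0.46% in these data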;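 further: 0% = TEM-1 with DMSO and 100% = TEM-1 with 100 µM potassium clavulanate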
Target sequence (P62593 whole entry, looked up): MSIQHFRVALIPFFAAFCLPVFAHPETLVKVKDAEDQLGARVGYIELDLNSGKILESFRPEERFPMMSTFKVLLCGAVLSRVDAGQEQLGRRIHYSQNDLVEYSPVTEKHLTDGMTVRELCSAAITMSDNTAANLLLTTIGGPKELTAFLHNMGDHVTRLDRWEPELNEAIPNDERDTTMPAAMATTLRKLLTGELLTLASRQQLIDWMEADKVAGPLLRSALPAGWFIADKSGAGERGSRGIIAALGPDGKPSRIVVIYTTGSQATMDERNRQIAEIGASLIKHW
VIM-2 confirm 2: confirmation of P. aeruginosa VIM-2 metallo-beta-lactamase inhibitors; shares compounds with VIM-2 inh; purified VIM-2, nitrocefin hydrolysis, epi-absorbance; inhibition, % at 5.6 µM; 1,300 compounds, 96% hits; AID 2187;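 active means inhibition of the VIM-2 beta-lactamase enzyme above about 11% from the earlier first-round screen, limit read from the data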;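 further: 0% = VIM-2 with DMSO and 100% = buffer wells without enzyme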
An asterisk follows results filed as active; nt = no result shown.

SMILES	M18AAP inhibitor	IMP-1 inh-1	CTSL1 counter	VIM-2 inh	IMP-1 inh-2	VIM-2 FRET ctr	TEM-1 counter	VIM-2 confirm 2
CCOc1cc(N2CCOCC2)c(OCC)cc1NC(=O)c1ccc(-n2ccnc2)c([N+](=O)[O-])c1	10.6	-4.4	-3.3	68.0*	-2.8	-7.3	-6.1	75.4*
c1ccc(-c2cc(CSc3nc4ccccc4[nH]3)on2)cc1	3.8	-1.2	-6.8	-2.4	nt	nt	nt	nt
Cc1cc(NCCCN)nc(-c2ccccc2O)n1	0.8	-4.2	1.4	36.3*	-3.4	-0.7	-7.1	53.7*
S=c1[nH]nc(-c2ccccc2)n1Cc1ccccc1	20.1	1.8	-1.0	13.3*	-3.1	34.3*	-7.7	22.0*
CCCN(CCC)S(=O)(=O)c1ccc(C(=O)N2CCOCC2)cc1	-2.1	-3.8	-1.5	-2.5	nt	nt	nt	nt
Cc1cc(Oc2ccc(-c3nnc(-c4ccccc4)o3)cc2[N+](=O)[O-])ccc1Cl	-2.8	-4.5	-0.6	-2.1	nt	nt	nt	nt
COc1ccc(/C=C2/SC(c3ccc(C)cc3)=NC2=O)cc1OC	7.5	0.3	-0.4	15.1*	9.4*	-1.8	19.6*	13.8*
COc1cnc(-c2ccccn2)nc1Oc1ccccc1Cl	-4.3	-1.8	0.7	17.1*	-4.0	-25.9	-4.4	45.8*
Cc1onc(-c2ccccc2)c1C(=O)N/N=C/c1cccc(O)c1	-1.5	-0.8	0.8	-3.7	nt	nt	nt	nt
CCN(CC)CCCNc1nc2cc(OC)c(OC)cc2c2nc(-c3cccnc3)nn12	2.1	0.8	3.3	22.3*	-1.8	-2.9	-6.2	42.4*
CCOCCCNC(=O)C(c1ccccc1)N(Cc1ccc2c(c1)OCO2)C(=O)c1ccccc1O (configuration not stated)	1.3	-1.1	1.3	-1.3	nt	nt	nt	nt
Cc1ccc2cccnc2c1N	12.6	-3.2	1.3	15.8*	-2.6	-9.8	-5.3	40.5*
CCN(CC)CCCNc1nc2cc(OC)c(OC)cc2c2nc(-c3ccccc3)nn12	-8.9	-4.1	-3.3	4.2	nt	nt	nt	nt
O=C(NNc1ccccc1)Nc1ccccc1F	30.0*	-1.6	1.7	1.5	nt	nt	nt	nt
Cc1onc(-c2ccccc2)c1C(=O)N/N=C/c1ccco1	19.2	-4.6	1.4	34.1*	-4.2	2.7	-5.2	1.8
CCCCOc1ccc(-c2nc(/C=N/c3nccs3)c(O)o2)cc1	-0.9	-0.8	0.4	-0.4	nt	nt	nt	nt
COc1ccc(OC)c(C2C(C(C)=O)=C(C)Nc3ncnn32)c1 (configuration not stated)	-2.5	-2.9	-6.4	-1.9	nt	nt	nt	nt
S=c1[nH]nc(-c2ccc(Cl)cc2)n1Cc1ccccc1	19.8	-3.2	7.4	-1.7	nt	nt	nt	nt
COC(=O)c1c(NC(=O)c2ccccc2OC)sc(C(=O)N2CCOCC2)c1C	0.3	-1.9	3.0	14.2*	-3.3	2.3	-7.3	20.1*
CCCCNC(=S)NNC(=O)c1c(Cl)c(C)nn1C	-0.8	-2.6	-2.6	-3.5	nt	nt	nt	nt
Cc1cccc(OCC(=O)NCCCNC(=O)c2ccncc2)c1	-3.4	1.2	0.7	-2.8	nt	nt	nt	nt
COc1cc(Br)cc2cc(C(=O)OC3CCN(C)CC3)c(=O)oc12	-0.7	-1.4	1.9	13.7*	-2.6	0.7	-6.0	21.5*
Cc1ccc(F)cc1NC(=O)CSc1nnc(CNC(=O)c2ccco2)n1C	nt	nt	4.1	nt	nt	nt	nt	nt
CCOC(=O)N1CCN(c2c(-c3ccc(C(C)C)cc3)c(=O)c2=O)CC1	-5.6	5.3*	4.7	0.5	nt	nt	nt	nt
CCN(CC(=O)Nc1c(F)cccc1F)C(=O)c1cc(C)oc1C	nt	nt	2.9	nt	nt	nt	nt	nt
SMILES	M18AAP inhibitor	IMP-1 inh-1	CTSL1 counter	VIM-2 inh	IMP-1 inh-2	VIM-2 FRET ctr	TEM-1 counter	VIM-2 confirm 2
Cc1ccccc1C(=O)Nc1ccc(C(=O)N/N=C/c2ccc(F)cc2)cc1	-7.1	-2.2	-1.2	-0.6	nt	nt	nt	nt
Cc1cc(C)n(Cc2ccc(C(=O)N/N=C/c3ccc(-c4ccc([N+](=O)[O-])cc4)o3)o2)n1	13.2	-3.9	-0.9	41.9*	-1.0	0.9	12.8*	14.4*
COc1cc(-c2nc(CN3CCN(c4ncccn4)CC3)c(C)o2)ccc1F	1.5	-1.3	10.4	0.2	nt	nt	nt	nt
CCOC(=O)CNC(=O)CSc1nc(C)cc(C)c1C#N	1.2	-2.3	-2.7	-1.7	nt	nt	nt	nt
COc1ccc(OC)c(Nc2c3ccccc3nc3ccccc23)c1	6.0	-3.9	9.3	11.2*	nt	nt	nt	nt
CCOc1cc2c(C#N)c(N3CCCCC3)nc(N)c2c(N)n1	1.1	-0.5	2.3	-2.3	nt	nt	nt	nt
COc1ccccc1NC(=S)N1CCN(C/C=C/c2ccccc2)CC1	-12.6	0.5	-2.6	0.1	nt	nt	nt	nt
S=c1[nH]nc(-c2ccco2)n1Cc1ccccc1	16.4	0.5	-3.4	26.4*	-3.2	58.5*	-7.8	40.4*
S=c1[nH]nc(-c2cccs2)n1Cc1ccccc1	26.5	-2.2	1.1	42.9*	-1.6	66.9*	-8.6	51.1*
COc1cccc(N/C(N)=N/c2nc(C(F)(F)F)cc(=O)[nH]2)c1	0.6	-0.9	-5.3	-1.8	nt	nt	nt	nt
Cn1c(CNC(=O)c2ccc3c(c2)OCO3)nnc1SCC(=O)Nc1ccc(F)cc1	2.3	-1.9	0.9	-0.9	nt	nt	nt	nt
Cc1cccc(C)c1NC(=O)COC(=O)c1ccc2c(c1)OCO2	-14.4	-2.2	1.2	-2.2	nt	nt	nt	nt
COC(=O)c1c(C)cc(C)n2c1nc1ccccc12	-2.3	-4.3	2.8	14.5*	-3.5	-10.2	-4.5	28.0*
CCC1Oc2ccccc2N(CC(=O)NC2CCCC2)C1=O (configuration not stated)	6.3	-2.0	-2.0	-1.6	nt	nt	nt	nt
Oc1ccc2ccccc2c1-c1sc(Nc2ccccc2)n[n+]1-c1ccc(F)cc1	-5.9	0.5	5.9	16.9*	4.9*	-3.7	1.3*	8.2*
CCOc1ccccc1NC(=O)CSc1nncc2ccccc12	-8.7	-0.5	-4.2	0.2	nt	nt	nt	nt
O=C(Nc1nc2ccccc2s1)c1ccccc1	-0.6	-0.5	-3.5	-3.0	nt	nt	nt	nt
COc1ccc(OC)c(Nc2cc(C)c3ccccc3n2)c1	-6.3	-0.2	-3.4	0.3	nt	nt	nt	nt
CCOc1ccc(CNC(=O)C2Cc3cc(S(=O)(=O)N4CCCC4)ccc3N2C(C)=O)cc1 (configuration not stated)	0.5	-0.1	-4.0	25.4*	-3.6	-2.5	-3.5	0.9
Cc1cc(C)nc(NC(=O)Cc2ccc(Br)cc2)n1	-8.3	-4.3	-2.8	-2.5	nt	nt	nt	nt
Cc1nc2c(s1)sc1ccccc12	6.0	-4.9	-2.5	-1.5	nt	nt	nt	nt
COC(=O)COc1ccc(NS(=O)(=O)c2cccc([N+](=O)[O-])c2)cc1	4.3	-1.8	2.6	-2.1	nt	nt	nt	nt
